According to ChEMBL document CHEMBL1145341, “Synthesis and biological evaluation of bisindenoisoquinolines as topoisomerase I inhibitors” (2006):
The source made the active and inactive calls. The calls are words filed in the database; no cut-off is given here.

Experiments:
HCT-116 = experiment: Antiproliferative activity against human HCT116 cell line; type: functional
HOP-62 = experiment: Antiproliferative activity against human HOP62 cell line; type: functional
UACC-62 = experiment: Antiproliferative activity against human UACC62 cell line; type: functional
SF-539 = experiment: Antiproliferative activity against human SF539 cell line; type: functional
DU-145 = experiment: Antiproliferative activity against human DU145 cell line; type: functional
SN12C = experiment: Antiproliferative activity against human SN12C cell line; type: functional
MDA-MB-435 = experiment: Antiproliferative activity against human MDA-MB-435 cell line; type: functional
OVCAR-3 = experiment: Antiproliferative activity against human OVCAR-3 cell line; type: functional
[1] = molecular target: T1, DNA topoisomerase 1 (Homo sapiens) (UniProt P11387); experiment: Inhibition of human recombinant Top1-mediated DNA cleavage upto 10 uM
T1 sequence (whole entry): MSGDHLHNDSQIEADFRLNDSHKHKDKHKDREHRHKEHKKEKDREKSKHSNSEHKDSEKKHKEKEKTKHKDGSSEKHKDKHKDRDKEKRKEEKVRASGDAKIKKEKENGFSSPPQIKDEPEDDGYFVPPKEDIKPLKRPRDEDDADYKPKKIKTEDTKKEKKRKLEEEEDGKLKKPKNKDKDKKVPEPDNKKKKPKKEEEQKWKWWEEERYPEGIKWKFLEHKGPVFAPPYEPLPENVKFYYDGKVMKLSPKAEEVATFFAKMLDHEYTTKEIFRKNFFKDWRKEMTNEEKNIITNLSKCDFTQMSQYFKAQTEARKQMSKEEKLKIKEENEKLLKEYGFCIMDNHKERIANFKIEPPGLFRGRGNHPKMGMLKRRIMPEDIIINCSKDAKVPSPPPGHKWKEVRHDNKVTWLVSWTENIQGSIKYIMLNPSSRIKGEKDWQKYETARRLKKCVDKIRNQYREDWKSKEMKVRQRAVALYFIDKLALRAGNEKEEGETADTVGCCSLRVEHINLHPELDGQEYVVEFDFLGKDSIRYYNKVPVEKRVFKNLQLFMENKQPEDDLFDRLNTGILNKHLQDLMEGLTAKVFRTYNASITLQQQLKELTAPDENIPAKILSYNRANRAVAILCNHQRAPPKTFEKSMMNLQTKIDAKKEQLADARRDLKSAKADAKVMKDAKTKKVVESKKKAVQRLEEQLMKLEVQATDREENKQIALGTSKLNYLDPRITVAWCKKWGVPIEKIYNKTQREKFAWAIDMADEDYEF
Method in brief: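 Baculovirus-purified human recombinant Top1. Substrate: 161 bp PvuII/HindIII fragment of pBluescript SK(-), 3′-end labeled with [α-32P]-dGTP by Klenow fill-in, about 50 000 dpm per reaction. Compounds up to 10 µM, 22 °C for 30 min; stopped with 0.5% SDS (final). Denaturing 16% polyacrylamide/7 M urea gels, phosphorimaging. Cleavage scored semiquantitatively (+ to ++++) against a reference indenoisoquinoline and 1 µM camptothecin.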

[2] = system: Panel (12 tumour cell lines); experiment: Net cell kill in ip dosed mouse implanted with 12 human tumor cell lines; type: functional, organism-based

| Structure (SMILES) | GI50 (HCT-116) [nM] | GI50 (DU-145) [nM] | GI50 (MDA-MB-435) [nM] | GI50 (OVCAR-3) [nM] | Activity [1] | GI50 (HOP-62) [nM] | GI50 (UACC-62) [nM] | GI50 (SF-539) [nM] | GI50 (SN12C) [nM] | Activity [2] |
| --- | --- | --- | --- | --- | --- | --- | --- | --- | --- | --- |
| CC(C)(C)OC(=O)N(CCCn1c2c(c3ccccc3c1=O)C(=O)c1ccccc1-2)CCN(CCCn1c2c(c3ccccc3c1=O)C(=O)c1ccccc1-2)C(=O)OC(C)(C)C | 14100 | > 50100 | > 50100 | 13200 |  | 20000 | 45700 | > 50100 | 39800 |  |
| O=C1c2ccccc2-c2c1c1ccccc1c(=O)n2CCCNCCn1c2c(c3ccccc3c1=O)C(=O)c1ccccc1-2 | 1050 | 1910 | 2240 | 8910 |  | 977 | 5010 | 14500 | 11000 |  |
| CC(C)(C)OC(=O)N(CCCCN(CCCn1c2c(c3ccccc3c1=O)C(=O)c1ccccc1-2)C(=O)OC(C)(C)C)CCCn1c2c(c3ccccc3c1=O)C(=O)c1ccccc1-2 | 1910 | 47900 | 69200 | 69200 |  | 11000 | 93300 | 8130 | 36300 |  |
| CC[C@@]1(O)C(=O)OCc2c1cc1n(c2=O)Cc2cc3ccccc3nc2-1 [CAMPTOTHECIN] | 30 | 10 | 40 |  |  | 10 | 10 | 10 | 20 |  |
| O=C1c2ccccc2-c2c1c1ccccc1c(=O)n2CCNCCNCCn1c2c(c3ccccc3c1=O)C(=O)c1ccccc1-2 | 29 | 182 | 1660 | 1660 |  | 32 | 331 |  | 178 |  |
| CC(C)(C)OC(=O)N(CCCN(CCn1c2c(c3ccccc3c1=O)C(=O)c1ccccc1-2)C(=O)OC(C)(C)C)CCn1c2c(c3ccccc3c1=O)C(=O)c1ccccc1-2 | 22900 | > 50100 | > 50100 | 21400 |  | 22400 | > 50100 | > 50100 | > 50100 |  |
| COc1cc2c3c(n(CCCNCCCNCCCn4c5c(c6cc(OC)c(OC)cc6c4=O)C(=O)c4ccccc4-5)c(=O)c2cc1OC)-c1ccccc1C3=O | 331 | 19500 | 3980 | 9550 |  | 1510 | 4270 | 4170 | 240 |  |
| O=C1c2ccccc2-c2c1c1ccccc1c(=O)n2CCCN1CCN(CCCn2c3c(c4ccccc4c2=O)C(=O)c2ccccc2-3)CC1 | 35500 | 24000 | > 100000 | > 100000 |  | 12900 | > 100000 | > 100000 | 15500 |  |
| O=C1c2ccccc2-c2c1c1ccccc1c(=O)n2CCNCCn1c2c(c3ccccc3c1=O)C(=O)c1ccccc1-2 | > 25100 | > 25100 | > 25100 | > 25100 |  | > 25100 | > 25100 | > 25100 | > 25100 |  |
| CC(=O)O[C@H]1C(=O)[C@@]2(C)[C@H]([C@H](OC(=O)c3ccccc3)[C@]3(O)C[C@H](OC(=O)[C@H](O)[C@@H](NC(=O)c4ccccc4)c4ccccc4)C(C)=C1C3(C)C)[C@]1(OC(C)=O)CO[C@@H]1C[C@@H]2O |  |  |  |  |  |  |  |  |  | Active |
| COc1cc2c3c(n(CCCNCCCNCCCN)c(=O)c2cc1OC)-c1cc2c(cc1C3=O)OCO2 | 43000 | > 100000 | 68000 | 880 |  |  | 44000 | > 100000 | 33000 |  |
| O=C1c2ccccc2-c2c1c1ccccc1c(=O)n2CCCNCCCn1c2c(c3ccccc3c1=O)C(=O)c1ccccc1-2 | 550 | 1000 | 8910 | 2950 |  | 794 | 6610 | 3630 | 1550 |  |

More lines, in order of falling GI50 (MDA-MB-435), values ahead:

| GI50 (HCT-116) [nM] | GI50 (DU-145) [nM] | GI50 (MDA-MB-435) [nM] | GI50 (OVCAR-3) [nM] | Activity [1] | Structure (SMILES) | GI50 (HOP-62) [nM] | GI50 (UACC-62) [nM] | GI50 (SF-539) [nM] | GI50 (SN12C) [nM] | Activity [2] |
| --- | --- | --- | --- | --- | --- | --- | --- | --- | --- | --- |
|  |  | 1550 | 1200 |  | CN(CCCn1c2c(c3ccccc3c1=O)C(=O)c1ccccc1-2)CCCn1c2c(c3ccccc3c1=O)C(=O)c1ccccc1-2 |  | 2000 | 1120 | 589 |  |
| 112 | 331 | 1000 | 1150 | Active | O=C1c2ccccc2-c2c1c1ccccc1c(=O)n2CCNCCNCCNCCn1c2c(c3ccccc3c1=O)C(=O)c1ccccc1-2 | 48 | 269 | 275 | 17 | inactive |
| < 10 | < 10 | 933 | 1020 | Active | O=C1c2ccccc2-c2c1c1ccccc1c(=O)n2CCCNCCNCCCn1c2c(c3ccccc3c1=O)C(=O)c1ccccc1-2 | < 10 | 52 |  | < 10 |  |
| 45 | 209 | 813 | 269 |  | COc1cc2c3c(n(CCNCCCNCCn4c5c(c6cc(OC)c(OC)cc6c4=O)C(=O)c4ccccc4-5)c(=O)c2cc1OC)-c1ccccc1C3=O | 68 | 1230 | 170 | 28 |  |
| 180 | 220 | 780 | 1380 |  | NCCCn1c2c(c3ccccc3c1=O)C(=O)c1ccccc1-2 | 200 | 260 | 250 | 160 |  |
| < 5 | 234 | 676 | 135 | Active | O=C1c2ccccc2-c2c1c1ccccc1c(=O)n2CCCNCCCCNCCCn1c2c(c3ccccc3c1=O)C(=O)c1ccccc1-2 | 525 | 562 | 251 | < 5 | inactive |
| 56 | 288 | 562 | 372 |  | O=C1c2ccccc2-c2c1c1ccccc1c(=O)n2CCCCNCCCn1c2c(c3ccccc3c1=O)C(=O)c1ccccc1-2 | 28 | 513 |  | 132 |  |
| 200 | 85 | 126 | 32 |  | O=C1c2ccccc2-c2c1c1ccccc1c(=O)n2CCNCCNCCNCCNCCn1c2c(c3ccccc3c1=O)C(=O)c1ccccc1-2 | 977 |  | 12 |  |  |
| < 10 |  | 107 | 74 | Active | O=C1c2ccccc2-c2c1c1ccccc1c(=O)n2CCCNCCCNCCCn1c2c(c3ccccc3c1=O)C(=O)c1ccccc1-2 | < 10 | 42 | 11 | < 10 | inactive |
| < 5 | 79 | 24 | 93 | Active | O=C1c2ccccc2-c2c1c1ccccc1c(=O)n2CCNCCCNCCn1c2c(c3ccccc3c1=O)C(=O)c1ccccc1-2 | 339 | 182 | 155 | < 5 | inactive |
